These results are taken from ChEMBL document CHEMBL3244387, “Isolation, characterization, and properties of a labile hydrolysis product of the antitumor nucleoside, 5-azacytidine” (J Med Chem, 1978).

Series [1] deals with Mus musculus. Kind of series: Toxicity in mouse L1210 cells allografted CDF1 mouse assessed as change in body weight between day 1 and day 9 at 5 mg/kg, ip dosed on days 1, 5 and 9. The following applies: in vivo. Details: dose 5 mg/kg, route intraperitoneal. In kind it is organism-based. An outline of the steps: (§1)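 Female CDF1 mice, 11-12 weeks old, were given 0.1 mL L1210 suspension ip (1.43×10^6 cells/mL) on day 0. Drug was purified by preparative HPLC, dissolved in sterile 0.85% saline and given ip within 15 min, on days 1, 5 and 9. Ten mice per dose, with ten untreated controls. Weights on days 1, 5 and 9. Value is the mean body-weight change of treated minus control, in grams.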

The nature of series [2]: Half life in water at 2.6 mg/ml at 37 degC by UV-HPLC analysis. The class given is physicochemical.
Series [3] deals with Mus musculus. As to the kind of experiment: Toxicity in mouse L1210 cells allografted CDF1 mouse assessed as change in body weight between day 1 and day 5 at 60 mg/kg, ip dosed on days 1 and 5. Set-up: dose 60 mg/kg, route intraperitoneal. Particulars: in vivo. The class given is organism-based. The method in brief:
as §1

Series [4] can be described thus: Stability of the compound in water assessed as compound remaining at 2.6 mg/ml at 37 degC after 7 hrs by UV-HPLC analysis. The class given is physicochemical. The following applies: read-out: Stability.
In series [5] the test system is L1210. Kind of series: Antitumor activity against mouse L1210 cells allografted in CDF1 mouse assessed as increase in life span at 10 mg/kg, ip relative to control. The class given is functional. Particulars: route intraperitoneal. The method in brief: (§2)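 Female CDF1 mice, 11-12 weeks old, inoculated ip on day 0 with 0.1 mL L1210 suspension (1.43×10^6 cells/mL). Drug purified by preparative HPLC, dissolved in sterile 0.85% saline, injected ip within 15 min on days 1, 5 and 9. Ten mice per dose; ten untreated controls. Read-out: % increase in mean life span over controls; ≥25% counted as active; test run in duplicate.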

For series [6], the system named is Mus musculus. As to the kind of experiment: Toxicity in mouse L1210 cells allografted CDF1 mouse assessed as change in body weight between day 1 and day 9 at 60 mg/kg, ip dosed on days 1, 5 and 9. In kind it is organism-based. Set-up: dose 60 mg/kg, route intraperitoneal. The following applies: in vivo. The method in brief:
as §1

In series [7] the test system is Mus musculus. Kind of series: Toxicity in mouse L1210 cells allografted CDF1 mouse assessed as mortality at 5 to 60 mg/kg, ip. Particulars: in vivo. The class given is organism-based. Set-up: dose 5-60 mg/kg, route intraperitoneal. The method in brief: (§3)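 L1210 ip implant (1.43×10^6 cells/mL, 0.1 mL) in female CDF1 mice, 11-12 weeks old. Freshly dissolved HPLC-purified drug in 0.85% saline given ip on days 1, 5 and 9; ten mice per dose. Toxicity scored as early death from acute toxicity, with body weights on days 1, 5 and 9 compared against untreated controls.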

The subject of series [8] is Mus musculus. As to the kind of experiment: Toxicity in mouse L1210 cells allografted CDF1 mouse assessed as change in body weight between day 1 and day 5 at 20 mg/kg, ip dosed on days 1 and 5. In kind it is organism-based. Details: dose 20 mg/kg, route intraperitoneal. The following applies: in vivo. The method in brief:
as §1

Series [9] deals with Mus musculus. As to the kind of experiment: Toxicity in mouse L1210 cells allografted CDF1 mouse assessed as change in body weight between day 1 and day 9 at 20 mg/kg, ip dosed on days 1, 5 and 9. The class given is organism-based. Set-up: dose 20 mg/kg, route intraperitoneal. The following applies: in vivo. The method in brief:
as §1

Series [10] concerns Mus musculus. As to the kind of experiment: Toxicity in mouse L1210 cells allografted CDF1 mouse assessed as change in body weight between day 1 and day 9 at 10 mg/kg, ip dosed on days 1, 5 and 9. The class given is organism-based. Details: dose 10 mg/kg, route intraperitoneal. The following applies: in vivo. An outline of the steps: as §1
In series [11] the test system is Mus musculus. As to the kind of experiment: Toxicity in mouse L1210 cells allografted CDF1 mouse assessed as change in body weight between day 1 and day 5 at 10 mg/kg, ip dosed on days 1 and 5. In kind it is organism-based. Details: dose 10 mg/kg, route intraperitoneal. The following applies: in vivo. An outline of the steps:
as §1

Series [12] is described as follows: Stability of the compound in water assessed as compound remaining at 2.6 mg/ml at 37 degC after 4 hrs by UV-HPLC analysis. The following applies: read-out: Stability. The class given is physicochemical.
Series [13] relates to Mus musculus. Kind of series: Toxicity in mouse L1210 cells allografted CDF1 mouse assessed as change in body weight between day 1 and day 5 at 40 mg/kg, ip dosed on days 1 and 5. The following applies: in vivo. The class given is organism-based. Details: dose 40 mg/kg, route intraperitoneal. The method in brief:
as §1

Series [14] is described as follows: Half life in water at 2.6 mg/ml at 25 degC by UV-HPLC analysis. The class given is physicochemical.
Series [15] relates to Mus musculus. Kind of series: Toxicity in mouse L1210 cells allografted CDF1 mouse assessed as change in body weight between day 1 and day 5 at 5 mg/kg, ip dosed on days 1 and 5. The class given is organism-based. Details: dose 5 mg/kg, route intraperitoneal. The following applies: in vivo. An outline of the steps: as §1
For series [16], the system named is L1210. Kind of series: Antitumor activity against mouse L1210 cells allografted in CDF1 mouse assessed as increase in life span at 5 mg/kg, ip relative to control. The class given is functional. The following applies: route intraperitoneal. An outline of the steps:
as §2

Series [17] concerns L1210. Kind of series: Antitumor activity against mouse L1210 cells allografted in CDF1 mouse assessed as increase in life span at 60 mg/kg, ip relative to control. In kind it is functional. Particulars: route intraperitoneal. The method in brief:
as §2

Series [18] can be described thus: Stability of the compound in water assessed as compound remaining at 2.6 mg/ml at 25 degC after 24 hrs by UV-HPLC analysis. The following applies: read-out: Stability. In kind it is physicochemical.
The test system of series [19] is Mus musculus. As to the kind of experiment: Toxicity in mouse L1210 cells allografted CDF1 mouse assessed as change in body weight between day 1 and day 9 at 40 mg/kg, ip dosed on days 1, 5 and 9. The class given is organism-based. Set-up: dose 40 mg/kg, route intraperitoneal. Particulars: in vivo. An outline of the steps: as §1
In series [20] the test system is L1210. As to the kind of experiment: Antitumor activity against mouse L1210 cells allografted in CDF1 mouse assessed as increase in life span at 20 mg/kg, ip relative to control. In kind it is functional. Particulars: route intraperitoneal. An outline of the steps: as §2
Series [21] deals with L1210. Kind of series: Antitumor activity against mouse L1210 cells allografted in CDF1 mouse assessed as increase in life span at 40 mg/kg, ip relative to control. In kind it is functional. Particulars: route intraperitoneal. The method in brief:
as §2

In series [22] the test system is Mus musculus. As to the kind of experiment: Toxicity in mouse L1210 cells allografted CDF1 mouse assessed as mortality at 2.5 to 40 mg/kg, ip. In kind it is organism-based. Details: dose 2.5-40 mg/kg, route intraperitoneal. The following applies: in vivo. An outline of the steps: as §3
Series [23] has as its system Mus musculus. Kind of series: Toxicity in mouse L1210 cells allografted CDF1 mouse assessed as change in body weight between day 1 and day 9 at 2.5 mg/kg, ip dosed on days 1, 5 and 9. In kind it is organism-based. Set-up: dose 2.5 mg/kg, route intraperitoneal. Particulars: in vivo. The method in brief:
as §1

The next series is described as follows: Half life in mice. The following applies: mouse, in vivo.
Series [24] has as its system L1210. Kind of series: Antitumor activity against mouse L1210 cells allografted in CDF1 mouse assessed as increase in life span at 2.5 mg/kg, ip relative to control. The class given is functional. The following applies: route intraperitoneal. The method in brief: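 Female CDF1 mice, 11-12 weeks old, given 0.1 mL ip of L1210 cells at 1.43×10^6 cells/mL on day 0. Drug purified by preparative HPLC, dissolved in sterile 0.85% saline and injected ip within 15 min, on days 1, 5 and 9. Ten mice per dose, ten untreated controls. % ILS is the increase in mean life span over controls; ≥25% counted as active.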

Series [25] has as its system Mus musculus. Kind of series: Toxicity in mouse L1210 cells allografted CDF1 mouse assessed as change in body weight between day 1 and day 5 at 2.5 mg/kg, ip dosed on days 1 and 5. The following applies: in vivo. In kind it is organism-based. Details: dose 2.5 mg/kg, route intraperitoneal. The method in brief: as §1

With `N=C(NC=O)NC(=O)N[C@@H]1O[C@H](CO)[C@@H](O)[C@H]1O`, the Activity with Mus musculus [1] is listed as -2.6 g; in the series with Mus musculus [3] it was -1.9 g; in the series with Mus musculus [6], -4.3 g; in the series on Mus musculus [7], “Non-toxic”; in the series with Mus musculus [8] it was -1.9 g; in the series with Mus musculus [9], -3.8 g. Further, the Activity was -3.4 g with Mus musculus [10]; -1.6 g with Mus musculus [11]; -0.8 g in the series on Mus musculus [13]; -1.2 g in the series with Mus musculus [15]; -4.7 g in the series on Mus musculus [19]. Also, the half-life at 2.6 mg/ml is 2 h in [2] and 9 h in [14]. For the same compound, the remaining at 7 h, 2.6 mg/ml in series [4] was determined as 25%. In the series on L1210 [5], the ILS at 10 mg/kg was 33%. For the same compound, the remaining at 4 h, 2.6 mg/ml in series [12] was 31%. In addition, in the series with L1210 [16], the ILS at 5 mg/kg was determined as 17%. Also, the ILS at 60 mg/kg with L1210 [17] came out at 93%. In [18], the remaining at 24 h, 2.6 mg/ml amounted to 24%. The ILS at 20 mg/kg with L1210 [20] was determined as 56%. Besides, the ILS at 40 mg/kg with L1210 [21] is 85%.
In the case of `Nc1ncn([C@@H]2O[C@H](CO)[C@@H](O)[C@H]2O)c(=O)n1` [AZACITIDINE], the Activity with Mus musculus [1] is reported as -2.9 g; with Mus musculus [22], “Non-toxic”; with Mus musculus [8] it was -1.6 g; in the series with Mus musculus [9], -5.1 g; in the series on Mus musculus [23], -5.7 g; in the series with Mus musculus [10], -4.5 g. Moreover, the Activity in the series on Mus musculus [11] was -1.8 g; with Mus musculus [13], -2.3 g; in the series on Mus musculus [15] it was -1 g; with Mus musculus [25], -1.5 g; with Mus musculus [19], -6.5 g. The ILS at 10 mg/kg with L1210 [5] came to 86%. The compound also returned a half-life in “Half life in mice” of less than 6 h. The ILS at 2.5 mg/kg in the series with L1210 [24] came to 33%. In addition, the ILS at 5 mg/kg in the series on L1210 [16] was 63%. Also, the ILS at 20 mg/kg with L1210 [20] was 130%. Also, in the series with L1210 [21], the ILS at 40 mg/kg came out at 84%.

Usually half-life stands for how long it takes for the measured level to halve. Lower therefore signals fast loss. By ILS is commonly meant how much longer treated animals lived than controls.
